RAD52 anneal inh: blocks human RAD52 DNA annealing. 360,000 compounds, 0.46% hits. P43351. AID 651710. recombinant RAD52 DNA annealing, FRET fluorescence. inhibition, % at 18.7 µM;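 active = every replicate showing at least 50% inhibition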
Glyco luc inh: blocks N-linked glycosylation in D54 reporter cells; D54 ERlucT glycosylation luciferase reporter, 24 h; percent of 100 nM tunicamycin response; reporter increase, % at 12.5 µM; 360,000 compounds, 0.23% hits; AID 588692;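 active = mean luciferase reporter signal, scaled so untreated is 0 and the glycosylation-blocking control 100, at or above a set limit in every replicate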;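 also: luciferase carries N-glycosylation sites so blocking glycosylation raises the light; 0% = median of neutral control wells and 100% = median of 100 nM tunicamycin wells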
RAD54 branch: RAD54 (human) branch migration inhibition; Q92698; RAD54 Holliday junction branch migration, FAM/BHQ fluorescence; inhibition, % at 10.4 µM; 360,000 compounds, 0.14% hits; AID 602329;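 active = mean normalized replicate activity at least 40 and at least half of replicates scoring 40 or more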;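 also: 0% = median of neutral control wells and 100% = median of positive control wells; inhibitors cause a drop in the FAM fluorescence signal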
Target sequence (Q92698 whole entry, looked up): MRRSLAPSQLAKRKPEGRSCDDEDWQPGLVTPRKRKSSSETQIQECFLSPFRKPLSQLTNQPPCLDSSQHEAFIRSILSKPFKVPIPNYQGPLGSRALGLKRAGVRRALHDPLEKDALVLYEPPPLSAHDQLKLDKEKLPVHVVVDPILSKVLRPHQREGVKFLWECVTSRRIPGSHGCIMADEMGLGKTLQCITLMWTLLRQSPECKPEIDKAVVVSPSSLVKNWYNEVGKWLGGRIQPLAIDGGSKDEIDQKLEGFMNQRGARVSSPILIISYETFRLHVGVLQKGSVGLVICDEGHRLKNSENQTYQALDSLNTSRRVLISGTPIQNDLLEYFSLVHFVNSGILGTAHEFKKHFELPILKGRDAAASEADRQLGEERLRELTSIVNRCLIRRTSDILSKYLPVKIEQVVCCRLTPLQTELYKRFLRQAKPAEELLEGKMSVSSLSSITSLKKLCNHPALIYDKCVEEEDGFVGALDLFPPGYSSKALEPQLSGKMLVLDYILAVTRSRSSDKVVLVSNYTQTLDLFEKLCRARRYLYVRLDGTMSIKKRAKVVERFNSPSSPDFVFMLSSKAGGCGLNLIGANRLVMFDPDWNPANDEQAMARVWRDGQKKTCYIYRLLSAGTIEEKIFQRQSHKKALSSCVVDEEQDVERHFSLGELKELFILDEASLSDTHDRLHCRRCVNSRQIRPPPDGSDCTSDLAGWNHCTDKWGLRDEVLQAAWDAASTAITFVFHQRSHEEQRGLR
AF4-AF9 inh: MLL-AF4/AF9 protein interaction inhibition; 350,000 compounds, 0.47% hits; P42568; inhibition, % at 10 µM; AlphaScreen, biotin-AF4 peptide binding to FLAG-AF9;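 active = every replicate reaching a set inhibition limit, whatever the replicate mean, cut at about 25% in these data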;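 also: 0% = plate neutral control median and 100% = total signal loss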
NSD2 HMT inh: blocks human histone methyltransferase NSD2; NSD2 peptide methylation, AlphaScreen, 120 min; inhibition, % at 12.5 µM; 310,000 compounds, 0.54% hits; in the data active = inhibition above about 50%
FN deposition inh: fibronectin deposition inhibition. AH1F fibroblasts, Alexa488-fibronectin deposition fluorescence, overnight. inhibition, % at 12.6 µM. 350,000 compounds, 0.086% hits. AID 743247;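 active = mean inhibition across replicates of 30% or more, regardless of how many single replicates reach that level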;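 also: positive control wells lacked labelled fibronectin entirely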
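Material – AH1F fibroblast monolayer, labelled fibronectin deposition · Reagent – labelled fibronectin 24 nM · Timing – 1 h adhesion, overnight exposure · Measured by – fluorescence at 485 nm excitation, 525 nm emission · Read-out – inhibition of fibronectin deposition signal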
* marks the source's active call; other numbers are inactive results; ! = not confirmed by another sample. Only some compounds are listed: those with a hit (about 1.2% of all), similar ones and a draw of the others.

C[C@@H]1CCCCO[C@@H](CN(C)S(=O)(=O)c2cccs2)[C@H](C)CN([C@@H](C)CO)C(=O)c2cc(NS(=O)(=O)c3cn(C)cn3)ccc2O1 was read as RAD52 anneal inh 83.5*, RAD54 branch 1.7, AF4-AF9 inh -2.7 and FN deposition inh -8.2.
For O=C1CN(c2nc(-c3ccccc3)c3cc(Cl)ccc3n2)c2ccccc2N1 the results were Glyco luc inh 13.8, RAD54 branch -11.9, NSD2 HMT inh 0.4 and FN deposition inh 4.6.
`CCOC(=O)CN(C(=O)COc1nc(-c2ccccc2)cc(C)c1C#N)c1ccc(C)cc1` gave RAD52 anneal inh -10.6, Glyco luc inh -2.1, AF4-AF9 inh -4.2, NSD2 HMT inh -2.3 and FN deposition inh -3.4.
COc1ccc(C#Cc2ccc([C@H]3[C@H]4CN(C)CCCCN4[C@H]3CO)cc2)cc1 was read as RAD52 anneal inh 51.8*, RAD54 branch -2.4, AF4-AF9 inh 4.8 and FN deposition inh -4.9.
Screening COc1ccc(C)cc1Nc1nc(N)c2cc(OC)c(OC)cc2n1 returned Glyco luc inh -8.5, RAD54 branch 50.9* and NSD2 HMT inh 1.6.
CC=Cc1ccc2n(c1=O)C[C@H]1[C@H](CO)[C@@H](C(=O)NC3CCCC3)N(CCC)[C@@H]21 (mixture of isomers) was read as RAD52 anneal inh 92.0* and AF4-AF9 inh -0.1.
Cc1cccc(S(=O)(=O)N2C[C@@H]3N[C@H](C2)C3c2ccc(-c3cccc(C#N)c3)cc2)c1 (some centres undefined) was read as RAD52 anneal inh 53.6*!, AF4-AF9 inh -1.4 and FN deposition inh -2.4.
For Cc1ccc(-n2cc(CN3CCN(Cc4nccn4C)CC3)c(-c3cccc(C)c3)n2)cc1 the results were RAD52 anneal inh 12.0, Glyco luc inh -2.2, RAD54 branch -1.7, AF4-AF9 inh 28.8*, NSD2 HMT inh 3.0 and FN deposition inh -2.0.
`Cc1ccc(S(=O)(=O)N2C[C@@H]3N[C@H](C2)[C@@H]3c2ccc(-c3cccc(C)c3)cc2)cc1` gave FN deposition inh -3.6.
CN(CCCC1CCCC1)C(=O)CCc1nnc(-c2ccccc2)o1 was read as RAD52 anneal inh 1.4, Glyco luc inh -3.1, RAD54 branch -0.6, AF4-AF9 inh 47.5* and NSD2 HMT inh -3.9.
Screening O=C(Cc1ccncc1)Nc1ccc2c(c1)[C@H]1C[C@H](CC(=O)N3CCc4ccccc4C3)O[C@H](CO)[C@H]1O2 returned RAD52 anneal inh -3.7, RAD54 branch 8.9 and AF4-AF9 inh 25.2*.
Screening Cc1ccc(C(=O)Nc2ccccc2C(=O)N2CC(C)OC(C)C2)cc1 (centres undefined) returned RAD52 anneal inh -1.5, Glyco luc inh 45.5*, RAD54 branch -3.6, AF4-AF9 inh -5.4, NSD2 HMT inh -1.5 and FN deposition inh 1.8.
`COc1ccc(S(=O)(=O)Nc2ccc3c(c2)C(=O)N([C@H](C)CO)C[C@H](C)[C@H](CN(C)S(=O)(=O)c2ccc(C)cc2)OCCCC[C@H](C)O3)cc1` gave RAD52 anneal inh -30.2, RAD54 branch -7.5, AF4-AF9 inh -0.9 and FN deposition inh -7.6.
For COCC(=O)Nc1ccc2c(c1)[C@H]1C[C@@H](CC(=O)NCc3ccccc3)O[C@@H](CO)[C@H]1O2 the results were RAD52 anneal inh -18.3, RAD54 branch 2.4, AF4-AF9 inh 1.3 and FN deposition inh -8.2.
Screening C[C@@H]1CN([C@@H](C)CO)C(=O)Cc2cc(N(C)C)ccc2O[C@@H]1CN(C)Cc1ccccc1 returned RAD52 anneal inh -8.3, RAD54 branch -0.6 and AF4-AF9 inh 8.4.
CN1/C(=C/c2cccc[n+]2C)Sc2ccccc21 was read as RAD52 anneal inh 42.0, Glyco luc inh 15.2, RAD54 branch 61.8*, AF4-AF9 inh -1.4 and FN deposition inh -12.4.
Screening CC=Cc1ccc2n(c1=O)C[C@H]1[C@H](CO)[C@@H](C(=O)NC3CCCCC3)N(CCC)[C@@H]21 (mixture of isomers) returned FN deposition inh 11.8.
C[C@@H]1CN([C@@H](C)CO)C(=O)c2cc(NS(=O)(=O)c3cn(C)cn3)ccc2O[C@H]1CN(C)C was read as RAD52 anneal inh -6.5, RAD54 branch 2.9, AF4-AF9 inh -0.9 and FN deposition inh 6.9.
Screening CCc1ccc(S(=O)(=O)/N=C2\C=C(Nc3ccc(O)cc3)C(=O)c3ccccc32)cc1 returned Glyco luc inh -18.8, RAD54 branch -2.3 and NSD2 HMT inh 28.6.
`COc1ccc(OC)c(NC(=O)Nc2nc(C(N)c3ccccc3Cl)cs2)c1` (centres undefined) gave RAD52 anneal inh -96.6, Glyco luc inh 0.3, RAD54 branch -4.6, AF4-AF9 inh 25.5* and NSD2 HMT inh 5.9.
CO[C@H]1CN(C)C(=O)c2cc(NC(=O)C3CC3)ccc2OC[C@@H](C)N(C(=O)c2ccccc2)C[C@H]1C was read as RAD52 anneal inh -4.6, RAD54 branch 4.8, AF4-AF9 inh -1.0 and FN deposition inh -2.2.
Screening C[C@H](CO)N1C[C@H](C)[C@H](CN(C)Cc2ccc(-c3ccccc3)cc2)Oc2ccc(N(C)C)cc2C1=O returned RAD52 anneal inh 14.6, RAD54 branch -8.1 and AF4-AF9 inh 49.4*.
Screening C[C@H](CO)N1C[C@H](C)[C@H](CN(C)Cc2ccccc2)OCCCC[C@H](C)Oc2ccc(NS(=O)(=O)c3ccc(Cl)cc3)cc2C1=O returned RAD52 anneal inh 51.9*, RAD54 branch -1.7, AF4-AF9 inh 10.7 and FN deposition inh 13.0.
COc1cc(OC)c2ccc(=O)oc2c1C(CC(=O)N1CCOCC1)c1ccc(N(C)C)cc1 (centres undefined) was read as Glyco luc inh 3.3, RAD54 branch -5.3 and FN deposition inh 31.4*.
CC(=O)Nc1ccc(OCC[n+]2cccc(C(N)=O)c2)cc1 was read as RAD52 anneal inh 1.9, Glyco luc inh 0.7, RAD54 branch 3.1, AF4-AF9 inh -0.4, NSD2 HMT inh -2.0 and FN deposition inh -4.9.
Screening CO[C@@H]1CN(C)C(=O)c2cc(NC(=O)Nc3ccc(Cl)c(Cl)c3)ccc2OC[C@H](C)NC[C@@H]1C returned RAD52 anneal inh 52.0*, RAD54 branch 26.6 and FN deposition inh 5.9.
Screening COc1ccc(/C=N/NC(=O)c2cccc(NC(=O)c3ccccc3Cl)c2)cc1 returned RAD52 anneal inh -8.3, Glyco luc inh 34.3*, RAD54 branch 5.4, AF4-AF9 inh -4.9, NSD2 HMT inh -0.2 and FN deposition inh 9.4.
Screening CN(c1cc2c(c3c1ccn3C)C1CCC2C1)C1CCCCC1 (centres undefined) returned RAD52 anneal inh 9.2, Glyco luc inh -1.4, RAD54 branch 1.7, AF4-AF9 inh 38.7* and FN deposition inh 12.9.
For COc1cc(/C=C/C(=O)OCC(=O)N2CCCCCC2)ccc1OCC#N the results were RAD52 anneal inh -16.9, Glyco luc inh -2.0, RAD54 branch -1.3, AF4-AF9 inh -0.7, NSD2 HMT inh 0.5 and FN deposition inh -1.7.
O=C(CCl)Nc1cccc(S(=O)(=O)NC2=NCCC2)c1 was read as RAD52 anneal inh -4.6, Glyco luc inh 60.2*, AF4-AF9 inh -2.6, NSD2 HMT inh -1.2 and FN deposition inh 4.0.

Screening results deposited in PubChem BioAssay by Broad Institute.
